Reference: ChEMBL document CHEMBL4351008, “Discovery of novel pyrimidine-based benzothiazole derivatives as potent cyclin-dependent kinase 2 inhibitors with anticancer activity” (Eur J Med Chem, 2019)

Experiments:
[1] = system: HCT-116; assay: Antiproliferative activity against human HCT116 cells incubated for 48 hrs by MTT assay; type: functional, cell-based; conditions: HCT-116, 48 h
Procedure, shortened: (§1)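 Cells kept at 37 °C in humidified 5% CO2: MDA-MB-231, MCF-7, HeLa and HCT116 in RPMI-1640; PC-3 in DMEM/F12; both media had 10% FBS. Compounds came from 60 mM DMSO stocks diluted in medium. At 70–80% confluence, cells got fresh medium with compound for 48 h at 37 °C, with 0.1% DMSO as negative control. MTT (5 mg/mL stock) was added for 4 h, and formazan was dissolved in DMSO and read at 570 nm. % inhibition was taken relative to control, IC50 was fitted, and data are mean ± SD of three independent experiments in duplicate.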

[2] = system: MDA-MB-231; assay: Antiproliferative activity against human MDA-MB-231 cells incubated for 48 hrs by MTT assay; type: functional, cell-based; conditions: MDA-MB-231, 48 h; procedure, shortened: as §1
[3] = system: MCF7; assay: Antiproliferative activity against human MCF7 cells incubated for 48 hrs by MTT assay; type: functional, cell-based; conditions: MCF7, 48 h; procedure, shortened: as §1
[4] = system: HeLa; assay: Antiproliferative activity against human HeLa cells incubated for 48 hrs by MTT assay; type: functional, cell-based; procedure, shortened: as §1
[5] = system: PC-3; assay: Antiproliferative activity against human PC3 cells incubated for 48 hrs by MTT assay; type: functional, cell-based; conditions: PC-3, 48 h; procedure, shortened: as §1
[6] = target: CDK2/Cyclin A2 (Homo sapiens, UniProt P24941); assay: Inhibition of CDK2/cyclin A2 (unknown origin) using histone H1 and ATP as substrate incubated for 40 mins by kinase-glo luminescence assay; type: protein-complex assay
[7] = target: T1, CDK2/Cyclin A2 (Homo sapiens) (UniProt P24941+P20248); assay: Inhibition of CDK2/cyclin A2 (unknown origin) using histone H1 and ATP as substrate at 1 uM incubated for 40 mins by kinase-glo luminescence assay relative to control; type: protein-complex assay
Procedure, shortened: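 Recombinant CDK2/cyclin A2 (0.2 µg/mL) was run with 0.1 mg/mL histone H1 and 10 µM ATP in 40 mM Tris pH 7.4, 10 mM MgCl2, 0.1 mg/mL BSA and 1 mM DTT, for 40 min at 30 °C. Compound was tested at 1 µM final, with 1% DMSO final. Remaining ATP was quantified by Kinase-Glo Plus luminescence, which is inversely related to kinase activity.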

[8] = system: HCT-116; assay: Induction of cell cycle arrest in human HCT116 cells assessed as accumulation at G0/G1 phase at 0.35 uM incubated for 24 hrs by PI staining based flow cytometric analysis (reference value: 37.26%); type: functional
[9] = system: HCT-116; assay: Induction of cell cycle arrest in human HCT116 cells assessed as accumulation at G2/M phase at 0.35 uM incubated for 24 hrs by PI staining based flow cytometric analysis (reference value: 17.48%); type: functional
[10] = system: HCT-116; assay: Induction of cell cycle arrest in human HCT116 cells assessed as accumulation at S phase at 0.35 uM incubated for 24 hrs by PI staining based flow cytometric analysis (reference value: 45.26%); type: functional
[11] = system: HCT-116; assay: Induction of cell cycle arrest in human HCT116 cells assessed as accumulation at G0/G1 phase at 0.7 uM incubated for 24 hrs by PI staining based flow cytometric analysis (reference value: 37.26%); type: functional
[12] = system: HCT-116; assay: Induction of cell cycle arrest in human HCT116 cells assessed as accumulation at G2/M phase at 0.7 uM incubated for 24 hrs by PI staining based flow cytometric analysis (reference value: 17.48%); type: functional
[13] = system: HCT-116; assay: Induction of cell cycle arrest in human HCT116 cells assessed as accumulation at S phase at 0.7 uM incubated for 24 hrs by PI staining based flow cytometric analysis (reference value: 45.26%); type: functional
[14] = system: HCT-116; assay: Induction of cell cycle arrest in human HCT116 cells assessed as accumulation at G0/G1 phase at 1.4 uM incubated for 24 hrs by PI staining based flow cytometric analysis (reference value: 37.26%); type: functional
[15] = system: HCT-116; assay: Induction of cell cycle arrest in human HCT116 cells assessed as accumulation at G2/M phase at 1.4 uM incubated for 24 hrs by PI staining based flow cytometric analysis (reference value: 17.48%); type: functional
[16] = system: HCT-116; assay: Induction of cell cycle arrest in human HCT116 cells assessed as accumulation at S phase at 1.4 uM incubated for 24 hrs by PI staining based flow cytometric analysis (reference value: 45.26%); type: functional
[17] = system: HCT-116; assay: Induction of apoptosis in human HCT116 cells assessed as live cells at 0.35 uM incubated for 24 hrs by Annexin-V-FITC/propidium iodide staining based flow cytometric analysis (reference value: 97.7%); type: functional
[18] = system: HCT-116; assay: Induction of apoptosis in human HCT116 cells assessed as early apoptotic cells at 0.35 uM incubated for 24 hrs by Annexin-V-FITC/propidium iodide staining based flow cytometric analysis (reference value: 2.28%); type: functional
[19] = system: HCT-116; assay: Induction of apoptosis in human HCT116 cells assessed as late apoptotic cells at 0.35 uM incubated for 24 hrs by Annexin-V-FITC/propidium iodide staining based flow cytometric analysis (reference value: 0.027%); type: functional
[20] = system: HCT-116; assay: Induction of apoptosis in human HCT116 cells assessed as necrotic cells at 0.35 uM incubated for 24 hrs by Annexin-V-FITC/propidium iodide staining based flow cytometric analysis (reference value: 0%); type: functional
[21] = system: HCT-116; assay: Induction of apoptosis in human HCT116 cells assessed as live cells at 0.7 uM incubated for 24 hrs by Annexin-V-FITC/propidium iodide staining based flow cytometric analysis (reference value: 97.7%); type: functional
[22] = system: HCT-116; assay: Induction of apoptosis in human HCT116 cells assessed as early apoptotic cells at 0.7 uM incubated for 24 hrs by Annexin-V-FITC/propidium iodide staining based flow cytometric analysis (reference value: 2.28%); type: functional
[23] = system: HCT-116; assay: Induction of apoptosis in human HCT116 cells assessed as late apoptotic cells at 0.7 uM incubated for 24 hrs by Annexin-V-FITC/propidium iodide staining based flow cytometric analysis (reference value: 0.027%); type: functional
[24] = system: HCT-116; assay: Induction of apoptosis in human HCT116 cells assessed as necrotic cells at 0.7 uM incubated for 24 hrs by Annexin-V-FITC/propidium iodide staining based flow cytometric analysis (reference value: 0%); type: functional
[25] = system: HCT-116; assay: Induction of apoptosis in human HCT116 cells assessed as live cells at 1.4 uM incubated for 24 hrs by Annexin-V-FITC/propidium iodide staining based flow cytometric analysis (reference value: 97.7%); type: functional
[26] = system: HCT-116; assay: Induction of apoptosis in human HCT116 cells assessed as early apoptotic cells at 1.4 uM incubated for 24 hrs by Annexin-V-FITC/propidium iodide staining based flow cytometric analysis (reference value: 2.28%); type: functional
[27] = system: HCT-116; assay: Induction of apoptosis in human HCT116 cells assessed as late apoptotic cells at 1.4 uM incubated for 24 hrs by Annexin-V-FITC/propidium iodide staining based flow cytometric analysis (reference value: 0.027%); type: functional
[28] = system: HCT-116; assay: Induction of apoptosis in human HCT116 cells assessed as necrotic cells at 1.4 uM incubated for 24 hrs by Annexin-V-FITC/propidium iodide staining based flow cytometric analysis (reference value: 0%); type: functional
[29] = target: T1, CDK2/Cyclin A2 (Homo sapiens); assay: Potency index, ratio of AZD5438 IC50 to compound IC50 for CDK2/cyclin A2 (unknown origin) using histone H1 and ATP as substrate incubated for 40 mins by kinase-glo luminescence assay; type: protein-complex assay
[30] = system: HCT-116; assay: Induction of apoptosis in human HCT116 cells incubated for 24 hrs by Annexin-V-FITC/propidium iodide staining based flow cytometric analysis; type: functional, cell-based
[31] = system: HCT-116; assay: Induction of cell cycle arrest in human HCT116 cells assessed as debris content at 0.35 uM incubated for 24 hrs by PI staining based flow cytometric analysis (reference value: 0%); type: functional
[32] = system: HCT-116; assay: Induction of cell cycle arrest in human HCT116 cells assessed as debris content at 0.7 uM incubated for 24 hrs by PI staining based flow cytometric analysis (reference value: 0%); type: functional
[33] = system: HCT-116; assay: Induction of cell cycle arrest in human HCT116 cells assessed as debris content at 1.4 uM incubated for 24 hrs by PI staining based flow cytometric analysis (reference value: 0%); type: functional
[34] = system: HCT-116; assay: Induction of cell cycle arrest in human HCT116 cells incubated for 24 hrs by PI staining based flow cytometric analysis; type: functional

NS(=O)(=O)c1ccc(Nc2nccc(Nc3nc4ccc(F)cc4s3)n2)cc1
IC50 [1]: 700 nM | IC50 [2]: 1800 nM | IC50 [3]: 10900 nM | IC50 [4]: 450 nM | IC50 [5]: 920 nM | IC50 [6]: 15.4 nM | inhibition [7]: 94% | Activity [8]: 36.61% | Activity [9]: 24.36% | Activity [10]: 39.03% | Activity [11]: 35.61% | Activity [12]: 33.51% | Activity [13]: 30.88% | Activity [14]: 34.57% | Activity [15]: 46.92% | Activity [16]: 18.51% | Activity [17]: 80.8% | Activity [18]: 10.1% | Activity [19]: 9.07% | Activity [20]: 0.027% | Activity [21]: 64.3% | Activity [22]: 13% | Activity [23]: 22.3% | Activity [24]: 0.384% | Activity [25]: 51.4% | Activity [26]: 19.1% | Activity [27]: 29.1% | Activity [28]: 0.414% | Ratio IC50 [29]: 3 | Activity [30]: Dose-dependent effect | Activity [31]: 0.74% | Activity [32]: 6.86% | Activity [33]: 39.3% | Activity [34]: Dose-dependent effect
